Results taken from ChEMBL document CHEMBL1122868, “New antiallergic pyrano [3,2-g]quinoline-2,8-dicarboxylic acids with potential for the topical treatment of asthma” (1985).
The source made the active and inactive calls. The calls are words filed in the database; no cut-off is given here.

Assays:
Canis familiaris [1] = assay: Activity index by dog hypotension screen assay at 10 ug/Kg per min for 15 min.; format: functional, Canis lupus familiaris
Canis familiaris [2] = assay: Percent inhibition by dog hypotension screen assay at 10 ug/Kg per min for 15 min.; format: functional; conditions: Canis lupus familiaris, 0.25 h
Rattus norvegicus [3] = organism: Rattus norvegicus; assay: Inhibitory dose by PCA test […].; format: functional; conditions: read-out: ID50 (the source's name)
How it was run: (§1)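 Rat passive cutaneous anaphylaxis. Female rats (100 g) sensitized intradermally with 0.1 mL rat anti-egg albumin reaginic serum diluted in saline. After 24 h, rats were challenged i.v. with egg albumin, Evans Blue and saline, with the compound in saline given in the same injection. Reactions measured at 20 min; groups of five. ID50 taken from a log-dose regression of 20–80% inhibition.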

Canis familiaris [4] = assay: Percent inhibition was evaluated by dog hypotension screen assay at 10 ug/Kg per min for 15 min; inactive; format: functional, organism-based; conditions: Canis lupus familiaris
How it was run: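 In anaesthetized beagles (pentobarbitone 30 mg/kg i.v.), hypotensive responses to a standardized bolus of sodium cromoglycate were established. Test compound was infused i.v. for 15 min, and the cromoglycate bolus was repeated at the end of the infusion and every 30 min over 3 h. Percent inhibition was expressed as area under the curve over 3 h; single experiments.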

Rattus norvegicus [5] = organism: Rattus norvegicus; assay: Potency ratio to that of sodium cromoglycate (1.0) using PCA test.; format: functional
How it was run: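 Passive cutaneous anaphylaxis in female rats sensitized with reaginic anti-egg albumin serum and challenged i.v. at 24 h with antigen plus Evans Blue. Compound in saline was co-injected with antigen; groups of five. Sodium cromoglycate ID50 was determined in each experiment. Potency ratio = ID50(sodium cromoglycate)/ID50(compound), with ID50s from regression lines of inhibition against log dose.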

Canis familiaris [6] = organism: Canis familiaris; assay: Relative activity in dog hypotension; format: functional, Canis lupus familiaris
Monkey [7] = assay: (§2) Ability to inhibit histamine release from monkey lung lavage cells; format: functional; conditions: Cercopithecidae, in Primates
Rattus norvegicus [8] = organism: Rattus norvegicus; assay: Ability to inhibit histamine release from rat peritoneal mast cells.; format: functional
Rattus norvegicus [9] = organism: Rattus norvegicus; assay: Ability to inhibit histamine release from rat peritoneal mast cells using PCA assay.; format: functional; how it was run: as §1
Rattus norvegicus [10] = organism: Rattus norvegicus; assay: Compound was evaluated to induce phosphorylation of the 78000 molecular weight mast cell protein; Active to induce phosphorylation; format: functional
Monkey [11] = assay: as §2; format: functional, Cercopithecidae
Canis familiaris [12] = assay: Activity index was evaluated by dog hypotension screen assay at 20 ug/Kg per min for 15 min; format: functional, Canis lupus familiaris
Rattus norvegicus [13] = organism: Rattus norvegicus; assay: Ability to inhibit histamine release from rat peritoneal mast cells; format: functional

Row | SMILES | Activity index (Canis familiaris [1]) | inhibition in vivo at 10 µg/kg/min (Canis familiaris [2]) | ED50 (Rattus norvegicus [3]) | Potency ratio (Rattus norvegicus [5]) | also measured
1 | CCCc1c2nc(C(=O)[O-])cc(Cl)c2cc2c(=O)cc(C(=O)[O-])oc12.[Na+].[Na+] | 7.2 | 72% | 1.38 mg/kg |  | 
2 | O=C([O-])c1cc(Cl)c2cc3c(=O)cc(C(=O)[O-])oc3cc2n1.[Na+].[Na+] | 0 |  | 4.23 mg/kg | 0.72 | inhibition (Canis familiaris [4]): inactive
3 | CCCc1c2oc(C(=O)[O-])cc(=O)c2cc2c(=O)cc(C(=O)[O-])n(CCC)c12.[Na+].[Na+] | 2.8 | 28% | 3.71 mg/kg | 0.43 | 
4 | CCCc1c2oc(C(=O)[O-])cc(=O)c2cc2c(=O)cc(C(=O)[O-])n(CC)c12.[Na+].[Na+] [NEDOCROMIL SODIUM] | 6 | 60% | 0.95 mg/kg | 1.1 | Relative activity (Canis familiaris [6]): 1.9; IC30 (Monkey [7]): 5.2 µM; Potency (Rattus norvegicus [8]): 1; Potency (Rattus norvegicus [9]): 1.1; Potency (Rattus norvegicus [10]): Active to induce phosphorylation; Relative potency (Monkey [11]): 190
5 | CCCc1c2nc(C(=O)[O-])cc(Nc3ccccc3)c2cc2c(=O)cc(C(=O)[O-])oc12.[Na+].[Na+] |  |  | 0.57 mg/kg | 3.47 | Activity index (Canis familiaris [12]): 3
6 | CCCc1c2oc(C(=O)[O-])cc(=O)c2cc2c(=O)cc(C(=O)[O-])n(C)c12.[Na+].[Na+] | 5.5 | 55% | 0.21 mg/kg | 6.6 | 
7 | CCCc1c2nc(C(=O)O)cc(C)c2cc2c(=O)cc(C(=O)O)oc12 | 6.6 | 66% | 0.71 mg/kg | 2.97 | 
8 | CCCc1c2nccc(O)c2cc2c(=O)cc(C(=O)[O-])oc12.[Na+] |  |  | 6.03 mg/kg | 0.35 | 
9 | Cc1c2nc(C(=O)[O-])cc(O)c2cc2c(=O)cc(C(=O)[O-])oc12.[Na+].[Na+] | 6.6 | 66% | 0.11 mg/kg | 12.7 | 
10 | CCn1c(C(=O)[O-])cc(=O)c2cc3c(=O)cc(C(=O)[O-])oc3cc21.[Na+].[Na+] | 7.6 | 76% | 10 mg/kg | 0.16 | 
11 | CCCc1c2nc(C(=O)[O-])cc(N(C)C(C)=O)c2cc2c(=O)cc(C(=O)[O-])oc12.[Na+].[Na+] |  |  | 4.02 mg/kg | 0.88 | Activity index (Canis familiaris [12]): 1
12 | CCCc1c2nc(C(=O)[O-])cc(NC)c2cc2c(=O)cc(C(=O)[O-])oc12.[Na+].[Na+] |  |  | 0.22 mg/kg | 7.13 | Activity index (Canis familiaris [12]): 4; Relative activity (Canis familiaris [6]): 1.25; IC30 (Monkey [7]): 28.5 µM; Potency (Rattus norvegicus [13]): 6; Potency (Rattus norvegicus [9]): 7.1; Potency (Rattus norvegicus [10]): Active to induce phosphorylation; Relative potency (Monkey [11]): 35
13 | O=C([O-])c1cc(O)c2cc3c(=O)cc(C(=O)[O-])oc3cc2n1.[Na+].[Na+] | 7.8 | 78% | 0.22 mg/kg | 11.6 | 
14 | C=CCc1c2nc(C(=O)[O-])cc(Cl)c2cc2c(=O)cc(C(=O)[O-])oc12.[Na+].[Na+] | 2.1 | 21% | 2.4 mg/kg | 1.09 | 
15 | CCCc1c2nc(C(=O)[O-])cc(O)c2cc2c(=O)cc(C(=O)[O-])oc12.[Na+].[Na+] | 6.5 | 65% | 0.03 mg/kg | 80 | 
16 | CCCc1c2nc(C(=O)[O-])cc(SCC)c2cc2c(=O)cc(C(=O)[O-])oc12.[Na+].[Na+] | 5.9 | 59% | 0.14 mg/kg | 11.1 | 
